Results as given in ChEMBL document CHEMBL1138289, “Synthesis and biological evaluation of fluorescent leishmanicidal analogues of hexadecylphosphocholine (miltefosine) as probes of antiparasite mechanisms” (J Med Chem, 2007).

Assays:
Leishmania donovani [1] = assay: Antileishmanial activity against miltefosine-sensitive Leishmania donovani MHOM/ET/67/L82 promastigotes by MTT assay; type: functional; conditions: read-out: LD50 (the source's name)
Summary of the method: (§1)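 Promastigotes from late exponential phase, washed twice, seeded at 2 × 10^6 parasites mL-1 in RPMI with 10% heat-inactivated FCS and 2 mM glutamine, exposed to compound 72 h at 26 °C. Washed in Hanks+Glc, MTT 0.5 mg mL-1 for 2 h at 26 °C, formazan dissolved in 10% SDS overnight at 37 °C, A595. Triplicates, two or more experiments; LD50 with SE.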

Leishmania donovani [2] = assay: Antileishmanial activity against miltefosine-resistant Leishmania donovani MHOM/ET/67/L82R40 promastigotes by MTT assay; type: functional; conditions: read-out: LD50 (the source's name); summary of the method: as §1
Leishmania pifanoi = assay: Antileishmanial activity against miltefosine-sensitive Leishmania pifanoi MHOM/VE/60/Ltrod amastigotes by MTT assay; type: functional; conditions: read-out: LD50 (the source's name)
Summary of the method: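 Axenic amastigotes from late exponential phase, washed twice, seeded at 2 × 10^6 parasites mL-1 in growth medium with compound for 120 h at 32 °C. Then washed in Hanks+Glc, given 0.5 mg mL-1 MTT for 2 h at 32 °C, SDS 10% overnight at 37 °C, absorbance 595 nm. Triplicates, repeated at least twice; LD50 (50% proliferation inhibition) with SE.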

Leishmania donovani [3] = assay: Drug level per mg of protein in miltefosine-sensitive Leishmania donovani promastigotes at 15 uM after 2 hrs; type: ADME, organism-based; conditions: in vivo
Summary of the method: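 Late-exponential L. donovani promastigotes (MHOM/ET/67/L82) washed twice in Hanks+Glc, resuspended at 1.5 × 10^7 parasites mL-1 in the same medium with the analogue, incubated 2 h at 26 °C to reach steady intracellular accumulation. Analogue extracted and quantified by HPLC against calibration plots; expressed per mg protein.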

Leishmania donovani [4] = assay: Intracellular drug concentration in miltefosine-sensitive Leishmania donovani promastigotes at 7.5 uM after 2 hrs; conditions: in vivo

| SMILES | LC50 (Leishmania donovani [1]) | LC50 (Leishmania donovani [2]) | LC50 (Leishmania pifanoi) | Drug uptake (Leishmania donovani [3]) | Intracellular concentration (Leishmania donovani [4]) |
| --- | --- | --- | --- | --- | --- |
| C[N+](C)(C)CCOP(=O)([O-])OCCCCC/C=C/C=C/C=C/C=C/c1ccccc1 | 28.6 µM | > 60 µM | 26 µM | – | – |
| C[N+](C)(C)CCOP(=O)([O-])OCCCCCC#C/C=C/C=C/C=C/c1ccccc1 | 29.6 µM | > 60 µM | 26.5 µM | 7.6 nmol/mg | 0.7 mM |
| OCCCCCC#C/C=C/C=C/C=C/c1ccccc1 | > 150 µM | > 150 µM | > 150 µM | – | – |
| COC(COCCCCCCC/C=C/C=C/C=C/C=C/c1ccccc1)COP(=O)([O-])OCC[N+](C)(C)C (racemic) | 9 µM | > 60 µM | 22.5 µM | – | – |
| CCCCCCCCCCCCCCCCOP(=O)([O-])OCC[N+](C)(C)C [MILTEFOSINE] | 12.5 µM | > 60 µM | 26.3 µM | – | – |
